Assay [1] relates to Mycobacterium tuberculosis. Briefly: Antimycobacterial activity against Mycobacterium tuberculosis H37Rv in iron rich GAST medium. The format is functional. A digest of the protocol:
(§1)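 Broth microdilution MIC against M. tuberculosis H37Rv in iron-deficient GAST, or GAST supplemented with 200 μM FeCl3 (iron-rich). Compounds added from DMSO stocks; DMSO-only wells as negative control, isoniazid as positive control. Initial density 10^4–10^5 cells/assay, 37 °C, growth read as OD620 at 10–14 days. Run in quadruplicate; reported as MIC99.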

For assay [2], the target named is T1, Salicyl-AMP ligase / salicyl-S-ArCP synthetase (Mycobacterium tuberculosis, UniProt P71716).
T1 sequence (P71716 whole entry): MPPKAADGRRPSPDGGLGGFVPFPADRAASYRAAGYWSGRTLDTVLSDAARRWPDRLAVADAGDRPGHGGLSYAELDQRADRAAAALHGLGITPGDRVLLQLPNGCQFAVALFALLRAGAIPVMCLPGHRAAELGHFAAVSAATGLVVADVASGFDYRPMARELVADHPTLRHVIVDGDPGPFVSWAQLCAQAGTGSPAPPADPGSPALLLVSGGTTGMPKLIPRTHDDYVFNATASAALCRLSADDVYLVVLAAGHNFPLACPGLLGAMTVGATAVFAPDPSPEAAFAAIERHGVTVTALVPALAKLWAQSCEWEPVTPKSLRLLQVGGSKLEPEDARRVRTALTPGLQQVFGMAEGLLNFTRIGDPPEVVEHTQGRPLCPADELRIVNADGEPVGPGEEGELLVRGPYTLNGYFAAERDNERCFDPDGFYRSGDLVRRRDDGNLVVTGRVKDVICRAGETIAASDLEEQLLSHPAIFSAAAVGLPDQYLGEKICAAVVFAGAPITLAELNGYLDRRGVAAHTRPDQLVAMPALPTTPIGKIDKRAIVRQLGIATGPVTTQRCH
In words: Inhibition of Mycobacterium tuberculosis recombinant MbtA expressed in Escherichia coli by ATP/PPi exchange assay. The note with it: read-out: Ki app. A digest of the protocol: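 Recombinant MbtA expressed in E. coli, 7 nM, at 37 °C in 75 mM Tris-HCl pH 7.5, 10 mM MgCl2, 2 mM DTT, 250 μM salicylic acid, 10 mM ATP, 1 mM PPi. Reaction started with [32P]PPi, five inhibitor concentrations, in duplicate. Initial rates (≤10% reaction) measured. Quenched with HClO4/PPi/charcoal; charcoal-bound [32P]ATP counted by scintillation. Apparent Ki from Hill or Morrison (tight-binding) fits.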

Assay [3] relates to Mycobacterium tuberculosis. In words: Antimycobacterial activity against Mycobacterium tuberculosis H37Rv in iron deficient GAST medium. The format is functional. In a few lines:
as §1

Converted amounts (≈) assume the structure as drawn. Bounds are passed on as bounds.

On to `Nc1ncnc2c1ncn2[C@@H]1O[C@H](COS(=O)(=O)NC(=O)c2ccc(C(F)(F)F)cc2O)[C@@H](O)[C@H]1O`, for which the MIC99 in assay [1] and in assay [3] was greater than 200 µM each time. In assay [2], the Ki was 4.38 µM.

Turning to `Nc1ncnc2c1ncn2[C@@H]1O[C@H](COS(=O)(=O)NC(=O)c2cccc(Cl)c2O)[C@@H](O)[C@H]1O`, the MIC99 in assay [1] is greater than 200 µM; in assay [3], 50 µM (≈ 25 µg/mL). The Ki in assay [2] is 0.061 µM.

Regarding `Nc1ncnc2c1ncn2[C@@H]1O[C@H](COS(=O)(=O)NC(=O)c2ccc(O)c(O)c2)[C@@H](O)[C@H]1O`, the MIC99 in assay [1] and in assay [3] was greater than 200 µM each time. Besides, the Ki in assay [2] was greater than 100 µM.

As to `Cc1ccc(C(=O)NS(=O)(=O)OC[C@H]2O[C@@H](n3cnc4c(N)ncnc43)[C@H](O)[C@@H]2O)c(O)c1`, the MIC99 was determined as 25 µM (≈ 12 µg/mL) in assay [1] and 1.56 µM (≈ 0.75 µg/mL) in assay [3]. Also, the Ki in assay [2] turned out to be 0.014 µM.

On to `Nc1ncnc2c1ncn2[C@@H]1O[C@H](COS(=O)(=O)NC(=O)C2CCCCC2)[C@@H](O)[C@H]1O`, for which the MIC99 in assay [1] and in assay [3] was greater than 200 µM each time. Besides, the Ki in assay [2] stood at 17.3 µM.

For `Nc1ncnc2c1ncn2[C@@H]1O[C@H](COS(=O)(=O)NC(=O)c2ccc[nH]c2=O)[C@@H](O)[C@H]1O`, the MIC99 in assay [1] and in assay [3] was greater than 200 µM in each case. Also, the Ki in assay [2] came to 3.7 µM.

Regarding `Nc1ncnc2c1ncn2[C@@H]1O[C@H](CNC(=O)NC(=O)c2ccccc2O)[C@@H](O)[C@H]1O`, the MIC99 in assay [1] was greater than 200 µM; in assay [3] it was 200 µM (≈ 85.9 µg/mL). Further, the Ki in assay [2] was 1.25 µM.

With `Nc1ncnc2c1ncn2[C@@H]1O[C@H](CNC(=O)c2coc3ccccc3c2=O)[C@@H](O)[C@H]1O`, the MIC99 in assay [1] was 50 µM (≈ 21.9 µg/mL); in assay [3], 12.5 µM (≈ 5.48 µg/mL). Moreover, the Ki in assay [2] is greater than 100 µM.

For the compound `Nc1ncnc2c1ncn2[C@@H]1O[C@H](COS(=O)(=O)NC(=O)c2ccccc2Cl)[C@@H](O)[C@H]1O`, the MIC99 in assay [1] and in assay [3] was greater than 200 µM each time. Moreover, in assay [2], the Ki amounted to 18.1 µM.

Take `Nc1ncnc2c1ncn2[C@@H]1O[C@H](COS(=O)(=O)NC(=O)c2c(O)cccc2F)[C@@H](O)[C@H]1O`: the MIC99 in assay [1] stood at 3.13 µM (≈ 1.52 µg/mL); in assay [3], 0.78 µM (≈ 0.378 µg/mL). The Ki in assay [2] was determined as 0.0073 µM.

Turning to `Nc1ncnc2c1ncn2[C@@H]1O[C@H](COS(=O)(=O)NC(=O)c2cccnc2F)[C@@H](O)[C@H]1O`, the MIC99 in assay [1] and in assay [3] was greater than 200 µM each time. The Ki in assay [2] worked out at 2.9 µM.

`Nc1ncnc2c1ncn2[C@@H]1O[C@H](COS(=O)(=O)NC(=O)c2ccc(Cl)cc2O)[C@@H](O)[C@H]1O`: the MIC99 in assay [1] came to 50 µM (≈ 25 µg/mL); in assay [3] it was 12.5 µM (≈ 6.26 µg/mL). For the same compound, the Ki in assay [2] is 0.012 µM.

For the compound `Nc1ncnc2c1ncn2[C@@H]1O[C@H](COS(=O)(=O)NC(=O)c2cccc(O)c2O)[C@@H](O)[C@H]1O`, the MIC99 in assay [1] and in assay [3] was greater than 200 µM each time. In assay [2], the Ki amounted to 0.137 µM.

In the case of `[N-]=[N+]=Nc1c(F)c(F)c(C(=O)NS(=O)(=O)OC[C@H]2O[C@@H](n3cnc4c(N)ncnc43)[C@H](O)[C@@H]2O)c(F)c1F`, the MIC99 in assay [1] and in assay [3] was greater than 200 µM in each case. For the same compound, the Ki in assay [2] was greater than 100 µM.

Take `Nc1ccccc1C(=O)NS(=O)(=O)OC[C@H]1O[C@@H](n2cnc3c(N)ncnc32)[C@H](O)[C@@H]1O`: the MIC99 in assay [1] and in assay [3] was greater than 200 µM each time. For the same compound, in assay [2], the Ki amounted to 0.77 µM.

Consider `Nc1ncnc2c1ncn2[C@@H]1O[C@H](COS(=O)(=O)NC(=O)c2ccc(F)cc2O)[C@@H](O)[C@H]1O`, for which the MIC99 in assay [1] amounted to 0.39 µM (≈ 0.189 µg/mL); in assay [3] it was 0.098 µM (≈ 0.0475 µg/mL). Further, the Ki in assay [2] was 0.012 µM.

Consider `Nc1ncnc2c1ncn2[C@@H]1O[C@H](COS(=O)(=O)NC(=O)C2CCCC2)[C@@H](O)[C@H]1O`, for which the MIC99 in assay [1] and in assay [3] was greater than 200 µM each time. Besides, the Ki in assay [2] came to 49.8 µM.

Regarding `Nc1ncnc2c1ncn2[C@@H]1O[C@H](COS(=O)(=O)NC(=O)c2ccccc2)[C@@H](O)[C@H]1O`, the MIC99 in assay [1] amounted to 50 µM (≈ 22.5 µg/mL); in assay [3], 12.5 µM (≈ 5.63 µg/mL). Also, in assay [2], the Ki came to 0.092 µM.

As for `CC(=O)NS(=O)(=O)OC[C@H]1O[C@@H](n2cnc3c(N)ncnc32)[C@H](O)[C@@H]1O`, the MIC99 in assay [1] and in assay [3] was greater than 200 µM each time. For the same compound, the Ki in assay [2] was greater than 100 µM.

For the compound `Nc1ccc(C(=O)NS(=O)(=O)OC[C@H]2O[C@@H](n3cnc4c(N)ncnc43)[C@H](O)[C@@H]2O)c(O)c1`, the MIC99 is 25 µM (≈ 12 µg/mL) in assay [1] and 1.56 µM (≈ 0.751 µg/mL) in assay [3]. In assay [2], the Ki is 0.04 µM.

`Nc1ncnc2c1ncn2[C@@H]1O[C@H](COS(=O)(=O)NC(=O)c2cccnc2Cl)[C@@H](O)[C@H]1O`: the MIC99 in assay [1] is 50 µM (≈ 24.3 µg/mL); in assay [3] it was 12.5 µM (≈ 6.07 µg/mL). In addition, the Ki in assay [2] is 0.175 µM.

In the case of `Nc1ncnc2c1ncn2[C@@H]1O[C@H](COS(=O)(=O)NC(=O)N2CCOCC2)[C@@H](O)[C@H]1O`, the MIC99 in assay [1] and in assay [3] was greater than 200 µM throughout. Besides, the Ki in assay [2] is greater than 100 µM.

`Nc1ncnc2c1ncn2[C@@H]1O[C@H](CNS(=O)(=O)NC(=O)c2ccccc2O)[C@@H](O)[C@H]1O` returned an MIC99 in assay [1] of 0.39 µM (≈ 0.182 µg/mL).

As for `Nc1ncnc2c1ncn2[C@@H]1O[C@H](COS(=O)(=O)NC(=O)c2ccccc2[N+](=O)[O-])[C@@H](O)[C@H]1O`, the MIC99 in assay [1] and in assay [3] was greater than 200 µM each time. The Ki in assay [2] was 7.32 µM.

Consider `Nc1ncnc2c1ncn2[C@@H]1O[C@H](COS(=O)(=O)NC(=O)c2ccc(Br)cc2O)[C@@H](O)[C@H]1O`, for which the MIC99 in assay [1] is 50 µM (≈ 27.3 µg/mL); in assay [3], 6.25 µM (≈ 3.41 µg/mL). Moreover, the Ki in assay [2] turned out to be 0.021 µM.

As for `Nc1ncnc2c1ncn2[C@@H]1O[C@H](COS(=O)(=O)NC(=O)Cc2ccccc2)[C@@H](O)[C@H]1O`, the MIC99 in assay [1] and in assay [3] was greater than 200 µM in each case. In assay [2], the Ki is greater than 100 µM.

Regarding `Nc1ncnc2c1ncn2[C@@H]1O[C@H](COS(=O)(=O)NC(=O)[C@@H](N)Cc2ccccc2)[C@@H](O)[C@H]1O` [PHESA], the MIC99 in assay [1] and in assay [3] was greater than 200 µM throughout. Further, the Ki in assay [2] worked out at 36.5 µM.

`Nc1ncnc2c1ncn2[C@@H]1O[C@H](COS(=O)(=O)NC(=O)c2cc(Cl)ccc2O)[C@@H](O)[C@H]1O`: the MIC99 turned out to be 50 µM (≈ 25 µg/mL) in assay [1] and 12.5 µM (≈ 6.26 µg/mL) in assay [3]. Besides, the Ki in assay [2] was determined as 0.02 µM.

In the case of `Nc1ncnc2c1ncn2[C@@H]1O[C@H](COS(=O)(=O)NC(=O)c2ccccc2F)[C@@H](O)[C@H]1O`, the MIC99 in assay [1] was 50 µM (≈ 23.4 µg/mL); in assay [3], 12.5 µM (≈ 5.86 µg/mL). Also, in assay [2], the Ki came to 0.038 µM.

For the compound `COC(=O)NS(=O)(=O)OC[C@H]1O[C@@H](n2cnc3c(N)ncnc32)[C@H](O)[C@@H]1O`, the MIC99 in assay [1] and in assay [3] was greater than 200 µM in each case. For the same compound, the Ki in assay [2] came to 2.5 µM.

The values are drawn from ChEMBL document CHEMBL1138283, “5'-O-[(N-acyl)sulfamoyl]adenosines as antitubercular agents that inhibit MbtA: an adenylation enzyme required for siderophore biosynthesis of the mycobactins” (J Med Chem, 2007).
